# Legend:
# Assay type in all cases: toxicity, cell-based
# Fibroblast [1] = assay: Incucyte cell viability with human fibroblast; conditions: 10 µM, compound concentration 10 uM; also: filed as whole numbers so only -1 and 0 and 1 occur
# U2OS = assay: Incucyte cell viability with U2OS; conditions: human, 10 µM, compound concentration 10 uM; also: filed as whole numbers so only -1 and 0 and 1 occur
# HEK-293T = assay: Incucyte cell viability with HEK293T; conditions: human, 10 µM, compound concentration 10 uM; also: filed as whole numbers so only -1 and 0 and 1 occur
# Fibroblast [2] = assay: Multiplex assay against human fibroblast
# How it was run: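 At seeding, live cells were stained with Hoechst33342, BioTracker Green Microtubule Cytoskeleton Dye, MitoTracker Red and Annexin V Alexa Fluor 680. After compound addition they were imaged on a CQ1 microscope at 37°C and 5% CO2, and CellPathfinder machine-learning gating sorted them into Hoechst high-intensity objects or normal cells, with normal cells further split into healthy, pyknosed or fragmented nuclei and pyknosed cells into mitotic or apoptotic. Tubulin, mitochondrial-mass and membrane-permeability phenotypes are given as per cents of cells with healthy nuclei.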
# [3] = 12 h, replicate number 1, timepoint 12 hours
# [4] = 18 h, replicate number 1, timepoint 18 hours
# [5] = 18 h, replicate number 2, timepoint 18 hours
# [6] = 24 h, replicate number 1, timepoint 24 hours
# [7] = 0 h, replicate number 2, timepoint 0 hours
# [8] = 6 h, replicate number 1, timepoint 6 hours
# [9] = 12 h, 1 µM, compound concentration 1 uM, replicate 1
# [10] = 12 h, 1 µM, compound concentration 1 uM, replicate 2
# [11] = 12 h, 10 µM, compound concentration 10 uM, replicate 1
# [12] = 12 h, 10 µM, compound concentration 10 uM, replicate 2
# [13] = 24 h, 1 µM, compound concentration 1 uM, replicate 1
# [14] = 24 h, 1 µM, compound concentration 1 uM, replicate 2
# [15] = 24 h, 10 µM, compound concentration 10 uM, replicate 1
# [16] = 24 h, 10 µM, compound concentration 10 uM, replicate 2
compound,measurement,setting,value
CC[C@@H]1C(=O)N(C)c2cnc(Nc3ccc(C(=O)NC4CCN(C)CC4)cc3OC)nc2N1C1CCCC1 [BI-2536],Growth Rate,"Fibroblast [1]; 0 h, replicate number 1, timepoint 0 hours",0
same,Growth Rate,Fibroblast [1]; [3],1
same,Growth Rate,Fibroblast [1]; [4],0
same,Growth Rate,Fibroblast [1]; [5],1
same,Growth Rate,Fibroblast [1]; [6],0
same,Growth Rate,U2OS; [7],0
same,Growth Rate,U2OS; [8],0
same,Growth Rate,U2OS; [3],0
same,Growth Rate,U2OS; [4],0
same,Growth Rate,U2OS; [5],1
same,Growth Rate,U2OS; [6],0
same,Growth Rate,"U2OS; 24 h, replicate number 2, timepoint 24 hours",1
same,Growth Rate,HEK-293T; [7],1
same,Growth Rate,HEK-293T; [8],0
same,Growth Rate,HEK-293T; [3],0
same,Growth Rate,HEK-293T; [4],0
same,Growth Rate,HEK-293T; [6],0
same,Population Apoptotic (%),Fibroblast [2]; [9],82%
same,Population Fragmented Nuclei (%),Fibroblast [2]; [9],37%
same,Population Healthy Nuclei (%),Fibroblast [2]; [9],51%
same,Population Hoechst High Intensity Objects (%),Fibroblast [2]; [9],13%
same,Population Membrane Permeable-Phenotype (%),Fibroblast [2]; [9],6%
same,Population Mitotic Cells (%),Fibroblast [2]; [9],17%
same,Population Normal (%),Fibroblast [2]; [9],86%
same,Population Pyknosed Nuclei (%),Fibroblast [2]; [9],11%
same,Population Tubulin-Different-Phenotype (%),Fibroblast [2]; [9],10%
same,Total Cell Count,Fibroblast [2]; [9],236
same,Population Apoptotic (%),Fibroblast [2]; [10],100%
same,Population Fragmented Nuclei (%),Fibroblast [2]; [10],60%
same,Population Healthy Nuclei (%),Fibroblast [2]; [10],35%
same,Population Hoechst High Intensity Objects (%),Fibroblast [2]; [10],51%
same,Population Membrane Permeable-Phenotype (%),Fibroblast [2]; [10],0%
same,Population Mitochondria Different-Phenotype (%),Fibroblast [2]; [10],5%
same,Population Mitotic Cells (%),Fibroblast [2]; [10],0%
same,Population Normal (%),Fibroblast [2]; [10],48%
same,Population Pyknosed Nuclei (%),Fibroblast [2]; [10],4%
same,Population Tubulin-Different-Phenotype (%),Fibroblast [2]; [10],0%
same,Total Cell Count,Fibroblast [2]; [10],98
same,Population Fragmented Nuclei (%),Fibroblast [2]; [11],38%
same,Population Healthy Nuclei (%),Fibroblast [2]; [11],50%
same,Population Hoechst High Intensity Objects (%),Fibroblast [2]; [11],22%
same,Population Membrane Permeable-Phenotype (%),Fibroblast [2]; [11],2%
same,Population Mitochondria Different-Phenotype (%),Fibroblast [2]; [11],7%
same,Population Mitotic Cells (%),Fibroblast [2]; [11],19%
same,Population Normal (%),Fibroblast [2]; [11],77%
same,Population Pyknosed Nuclei (%),Fibroblast [2]; [11],11%
same,Population Tubulin-Different-Phenotype (%),Fibroblast [2]; [11],31%
same,Total Cell Count,Fibroblast [2]; [11],347
same,Population Apoptotic (%),Fibroblast [2]; [12],80%
same,Population Fragmented Nuclei (%),Fibroblast [2]; [12],50%
same,Population Healthy Nuclei (%),Fibroblast [2]; [12],41%
same,Population Hoechst High Intensity Objects (%),Fibroblast [2]; [12],26%
same,Population Membrane Permeable-Phenotype (%),Fibroblast [2]; [12],3%
same,Population Mitochondria Different-Phenotype (%),Fibroblast [2]; [12],25%
same,Population Mitotic Cells (%),Fibroblast [2]; [12],20%
same,Population Normal (%),Fibroblast [2]; [12],73%
same,Population Pyknosed Nuclei (%),Fibroblast [2]; [12],7%
same,Population Tubulin-Different-Phenotype (%),Fibroblast [2]; [12],62%
same,Total Cell Count,Fibroblast [2]; [12],89
same,Population Apoptotic (%),Fibroblast [2]; [13],80%
same,Population Fragmented Nuclei (%),Fibroblast [2]; [13],33%
same,Population Healthy Nuclei (%),Fibroblast [2]; [13],53%
same,Population Hoechst High Intensity Objects (%),Fibroblast [2]; [13],18%
same,Population Membrane Permeable-Phenotype (%),Fibroblast [2]; [13],3%
same,Population Mitochondria Different-Phenotype (%),Fibroblast [2]; [13],8%
same,Population Mitotic Cells (%),Fibroblast [2]; [13],20%
same,Population Normal (%),Fibroblast [2]; [13],81%
same,Population Pyknosed Nuclei (%),Fibroblast [2]; [13],13%
same,Population Tubulin-Different-Phenotype (%),Fibroblast [2]; [13],6%
same,Total Cell Count,Fibroblast [2]; [13],225
same,Population Apoptotic (%),Fibroblast [2]; [14],100%
same,Population Fragmented Nuclei (%),Fibroblast [2]; [14],59%
same,Population Healthy Nuclei (%),Fibroblast [2]; [14],38%
same,Population Hoechst High Intensity Objects (%),Fibroblast [2]; [14],48%
same,Population Membrane Permeable-Phenotype (%),Fibroblast [2]; [14],5%
same,Population Mitochondria Different-Phenotype (%),Fibroblast [2]; [14],0%
same,Population Mitotic Cells (%),Fibroblast [2]; [14],0%
same,Population Normal (%),Fibroblast [2]; [14],51%
same,Population Pyknosed Nuclei (%),Fibroblast [2]; [14],2%
same,Population Tubulin-Different-Phenotype (%),Fibroblast [2]; [14],11%
same,Total Cell Count,Fibroblast [2]; [14],92
same,Population Apoptotic (%),Fibroblast [2]; [15],75%
same,Population Fragmented Nuclei (%),Fibroblast [2]; [15],35%
same,Population Healthy Nuclei (%),Fibroblast [2]; [15],55%
same,Population Hoechst High Intensity Objects (%),Fibroblast [2]; [15],36%
same,Population Membrane Permeable-Phenotype (%),Fibroblast [2]; [15],1%
same,Population Mitochondria Different-Phenotype (%),Fibroblast [2]; [15],21%
same,Population Mitotic Cells (%),Fibroblast [2]; [15],25%
same,Population Normal (%),Fibroblast [2]; [15],63%
same,Population Pyknosed Nuclei (%),Fibroblast [2]; [15],10%
same,Population Tubulin-Different-Phenotype (%),Fibroblast [2]; [15],21%
same,Total Cell Count,Fibroblast [2]; [15],376
same,Population Apoptotic (%),Fibroblast [2]; [16],100%
same,Population Fragmented Nuclei (%),Fibroblast [2]; [16],57%
same,Population Healthy Nuclei (%),Fibroblast [2]; [16],28%
same,Population Hoechst High Intensity Objects (%),Fibroblast [2]; [16],35%
same,Population Membrane Permeable-Phenotype (%),Fibroblast [2]; [16],0%
same,Population Mitochondria Different-Phenotype (%),Fibroblast [2]; [16],35%
same,Population Mitotic Cells (%),Fibroblast [2]; [16],0%
same,Population Normal (%),Fibroblast [2]; [16],64%
same,Population Pyknosed Nuclei (%),Fibroblast [2]; [16],14%
same,Population Tubulin-Different-Phenotype (%),Fibroblast [2]; [16],57%
same,Total Cell Count,Fibroblast [2]; [16],76

# Source: ChEMBL document CHEMBL4689842, “EUbOPEN Chemogenomics Library wave 1” (2021)
